23 compounds from ChEMBL document CHEMBL4368884, “Structure-activity relationship of the cinnamamide family of antibiotic potentiators for methicillin-resistant Staphylococcus aureus (MRSA)” (Medchemcomm, 2018) can be followed below.

The test system of one data set is Staphylococcus aureus. In words: Growth inhibition of Staphylococcus aureus MRSA252. It is filed as organism-based. As to conditions: in vitro. The method in brief:
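Compound alone was two-fold serially diluted in cation-adjusted Mueller-Hinton II broth containing 2.4% DMSO. Bacteria were inoculated at 5 × 10⁵ CFU mL⁻¹ and incubated at 36 °C for 16–20 h. The MIC was read in triplicate.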
In the case of `Cc1ccc(S(=O)(=O)N(CCO)c2ccccc2CN(C)C(=O)/C=C/c2ccco2)cc1`, the “growth inhibition (GI)” value was “Non-Toxic”.

Consider `CN(Cc1ccccc1)Cc1ccccc1N(CCO)S(=O)(=O)c1ccc(C(F)(F)F)cc1`, for which the “growth inhibition (GI)” value is “Non-Toxic”.

Take `Cc1ccc(S(=O)(=O)N(CCO)c2ccccc2CN(C)C/C=C/c2ccc(Cl)cc2)cc1`: the “growth inhibition (GI)” value is recorded as “Non-Toxic”.

With `CN(C/C=C/c1ccccc1)Cc1ccccc1N(CCO)S(=O)(=O)c1ccc(C(F)(F)F)cc1`, the “growth inhibition (GI)” value is “Non-Toxic”.

Turning to `CC(=O)Nc1ccc(S(=O)(=O)N(CCO)c2ccccc2CN(C)C/C=C/c2ccc(Cl)cc2)cc1`, the “growth inhibition (GI)” value is listed as “Non-Toxic”.

As for `CN(C/C=C/c1ccc(Cl)cc1)Cc1ccccc1N(CCO)S(=O)(=O)c1ccc(C(F)(F)F)cc1`, the “growth inhibition (GI)” value is reported as “Non-Toxic”.

As to `Cc1ccc(S(=O)(=O)N(CCO)c2ccccc2CN(C)C(=O)/C=C/c2ccc(Br)s2)cc1`, the “growth inhibition (GI)” value is “Non-Toxic”.

For the compound `Cc1ccc(S(=O)(=O)N(CCO)c2ccccc2CN(C)C/C=C/c2ccc(Cl)c(Cl)c2)cc1`, the “growth inhibition (GI)” value was “Non-Toxic”.

For `Cc1ccc(S(=O)(=O)N(CCO)c2ccccc2CN(C)C/C=C/c2ccccc2)cc1`, the “growth inhibition (GI)” value is recorded as “Non-Toxic”.

Turning to `COc1ccc(S(=O)(=O)N(CCO)c2ccccc2CN(C)C/C=C/c2ccccc2)cc1`, the “growth inhibition (GI)” value is “Non-Toxic”.

On to `C=CCN(Cc1ccccc1N(CCO)S(=O)(=O)c1ccc(OC)cc1)C(C)C`, for which the “growth inhibition (GI)” value was “Non-Toxic”.

With `Cc1ccc(S(=O)(=O)N(CCO)c2ccccc2CN(C)C(=O)c2ccc(Cl)cc2)cc1`, the “growth inhibition (GI)” value is on record as “Non-Toxic”.

`C=CCN(C)Cc1ccccc1N(CCO)S(=O)(=O)c1ccc(Cl)cc1`: the “growth inhibition (GI)” value is “Non-Toxic”.

With `Cc1ccc(S(=O)(=O)N(CCO)c2ccccc2CN(C)C(=O)CCc2ccc(Cl)cc2)cc1`, the “growth inhibition (GI)” value is listed as “Non-Toxic”.

As for `CN(C/C=C/c1ccc(Cl)cc1)Cc1ccccc1N(CCO)S(=O)(=O)c1ccc(Cl)cc1`, the “growth inhibition (GI)” value is “Non-Toxic”.

Take `CN(C/C=C/c1ccc(Cl)cc1)Cc1ccccc1N(CCO)S(=O)(=O)Cc1ccccc1`: the “growth inhibition (GI)” value is “Non-Toxic”.

Consider `Cc1ccc(S(=O)(=O)N(CCO)c2ccccc2CN(C)C(=O)c2ccc3cc(Br)ccc3c2)cc1`, for which the “growth inhibition (GI)” value is on record as “Non-Toxic”.

With `Cc1ccc(S(=O)(=O)N(CCO)c2ccccc2CN(C)C(=O)COc2ccc(Cl)cc2)cc1`, the “growth inhibition (GI)” value is “Non-Toxic”.

On to `Cc1ccc(S(=O)(=O)N(CCO)c2ccccc2CN(C)C(=O)/C=C/c2ccc(-c3ccc(Cl)cc3)o2)cc1`, for which the “growth inhibition (GI)” value is “Non-Toxic”.

As to `Cc1ccc(S(=O)(=O)N(CCO)c2ccccc2C(=O)N(C)C/C=C/c2ccc(Cl)cc2)cc1`, the “growth inhibition (GI)” value is on record as “Non-Toxic”.

As to `Cc1ccc(S(=O)(=O)N(CCO)c2ccccc2CN(C)C(=O)/C=C/c2cccnc2)cc1`, the “growth inhibition (GI)” value was “Non-Toxic”.

Regarding `Cc1ccc(S(=O)(=O)N(CCO)c2cccc(CN(C)C(=O)/C=C/c3ccc(C(F)(F)F)cc3)c2)cc1`, the “growth inhibition (GI)” value is recorded as “Non-Toxic”.

Take `C=CCN(C)Cc1ccccc1N(CCO)S(=O)(=O)c1ccc(C)cc1`: the “growth inhibition (GI)” value is “Non-Toxic”.

The next data set has as its system Staphylococcus aureus. The data set can be described thus: Potentiation of oxacillin-induced antibacterial activity against Staphylococcus aureus MRSA252 assessed as oxacillin MIC at 20 uM (reference value: 256 ug/ml). It is filed as functional.
Details: not given
For the compound `Cc1ccc(S(=O)(=O)N(CCO)c2ccccc2CN(C)C(=O)/C=C/c2ccco2)cc1`, the MIC is no less than 256 µg/mL.

As for `CN(Cc1ccccc1)Cc1ccccc1N(CCO)S(=O)(=O)c1ccc(C(F)(F)F)cc1`, the MIC was no less than 256 µg/mL.

`Cc1ccc(S(=O)(=O)N(CCO)c2ccccc2CN(C)C/C=C/c2ccc(Cl)cc2)cc1`: the MIC came out at 32 µg/mL.

In the case of `CN(C/C=C/c1ccccc1)Cc1ccccc1N(CCO)S(=O)(=O)c1ccc(C(F)(F)F)cc1`, the MIC came out at 32 µg/mL.

As for `CC(=O)Nc1ccc(S(=O)(=O)N(CCO)c2ccccc2CN(C)C/C=C/c2ccc(Cl)cc2)cc1`, the MIC is no less than 256 µg/mL.

As to `CN(C/C=C/c1ccc(Cl)cc1)Cc1ccccc1N(CCO)S(=O)(=O)c1ccc(C(F)(F)F)cc1`, the MIC came out at 64 µg/mL.

For `Cc1ccc(S(=O)(=O)N(CCO)c2ccccc2CN(C)C(=O)/C=C/c2ccc(Br)s2)cc1`, the MIC was no less than 256 µg/mL.

As for `Cc1ccc(S(=O)(=O)N(CCO)c2ccccc2CN(C)C/C=C/c2ccc(Cl)c(Cl)c2)cc1`, the MIC turned out to be 32 µg/mL.

In the case of `Cc1ccc(S(=O)(=O)N(CCO)c2ccccc2CN(C)C/C=C/c2ccccc2)cc1`, the MIC was no less than 256 µg/mL.

With `COc1ccc(S(=O)(=O)N(CCO)c2ccccc2CN(C)C/C=C/c2ccccc2)cc1`, the MIC is no less than 256 µg/mL.

For `C=CCN(Cc1ccccc1N(CCO)S(=O)(=O)c1ccc(OC)cc1)C(C)C`, the MIC is no less than 256 µg/mL.

As for `Cc1ccc(S(=O)(=O)N(CCO)c2ccccc2CN(C)C(=O)c2ccc(Cl)cc2)cc1`, the MIC is no less than 256 µg/mL.

In the case of `C=CCN(C)Cc1ccccc1N(CCO)S(=O)(=O)c1ccc(Cl)cc1`, the MIC was no less than 256 µg/mL.

As for `Cc1ccc(S(=O)(=O)N(CCO)c2ccccc2CN(C)C(=O)CCc2ccc(Cl)cc2)cc1`, the MIC was no less than 256 µg/mL.

For `CN(C/C=C/c1ccc(Cl)cc1)Cc1ccccc1N(CCO)S(=O)(=O)c1ccc(Cl)cc1`, the MIC is 16 µg/mL.

`CN(C/C=C/c1ccc(Cl)cc1)Cc1ccccc1N(CCO)S(=O)(=O)Cc1ccccc1`: the MIC is no less than 256 µg/mL.

For the compound `Cc1ccc(S(=O)(=O)N(CCO)c2ccccc2CN(C)C(=O)c2ccc3cc(Br)ccc3c2)cc1`, the MIC is no less than 256 µg/mL.

With `Cc1ccc(S(=O)(=O)N(CCO)c2ccccc2CN(C)C(=O)COc2ccc(Cl)cc2)cc1`, the MIC was no less than 256 µg/mL.

In the case of `Cc1ccc(S(=O)(=O)N(CCO)c2ccccc2CN(C)C(=O)/C=C/c2ccc(-c3ccc(Cl)cc3)o2)cc1`, the MIC is no less than 256 µg/mL.

For the compound `Cc1ccc(S(=O)(=O)N(CCO)c2ccccc2C(=O)N(C)C/C=C/c2ccc(Cl)cc2)cc1`, the MIC was no less than 256 µg/mL.

In the case of `Cc1ccc(S(=O)(=O)N(CCO)c2ccccc2CN(C)C(=O)/C=C/c2cccnc2)cc1`, the minimal inhibitory concentration (MIC) was no less than 256 µg/mL.

As for `Cc1ccc(S(=O)(=O)N(CCO)c2cccc(CN(C)C(=O)/C=C/c3ccc(C(F)(F)F)cc3)c2)cc1`, the MIC is no less than 256 µg/mL.

On to `C=CCN(C)Cc1ccccc1N(CCO)S(=O)(=O)c1ccc(C)cc1`, for which the MIC was no less than 256 µg/mL.
